Common to all, as to assay type: functional, cell-based
The subject of one experiment is HL-60. As to the kind of experiment: Cytotoxicity against human HL60 cells after 48 hrs by MTT assay. As to conditions: HL-60, 48 h. In short, it runs like this:
(§1)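 Cells kept in RPMI-1640 with 10% FBS, penicillin and streptomycin, at 37 °C under 5% CO2. Seeded at 2000/mL and grown 24 h, then given serial dilutions (100 to 1 μg/mL; DMSO stock diluted in medium). Vehicle control was 0.1% DMSO. After 48 h, MTT added for 4 h. Formazan dissolved in acid-isopropanol and read at 570 nm. Run in triplicate.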
On the technique in general: Tetrazolium assays rely on reduction of a dye to a coloured formazan, in cell work by metabolically active cells.

The next experiment deals with Bel-7402. As to the kind of experiment: Cytotoxicity against human Bel7402 cells after 48 hrs by MTT assay. As to conditions: Bel-7402, 48 h. In short, it runs like this:
as §1

The subject of another experiment is HeLa. The experiment in a line: Cytotoxicity against human HeLa cells after 48 hrs by MTT assay. In short, it runs like this:
as §1

A further experiment deals with U-937. As to the kind of experiment: Cytotoxicity against human U937 cells after 48 hrs by MTT assay. The settings on record: U-937, 48 h. In short, it runs like this:
as §1

Values after ≈ are worked out from the molar mass of the structure shown.

For `CCCCCCCCCCCC1=C(O)/C(=C2\C(=O)Oc3c2cc(OC)c(O)c3CCCCCCCCCCC)OC1=O`, the IC50 with HL-60, in the experiment with Bel-7402, in the experiment with HeLa and in the experiment on U-937 was over 100 µg/mL each time.

`CCCCCCCCCCCC1=C(O)C(=O)C=C(OCC)C1=O`: the 50% inhibitory concentration (IC50) (commonly the concentration at which inhibition is half-maximal) in the experiment with HL-60 was found to be 2.5 µg/mL (≈ 7.75 µM); in the experiment with Bel-7402, 2.7 µg/mL (≈ 8.37 µM); with HeLa it was 3.9 µg/mL (≈ 12.1 µM); with U-937 it was 1.3 µg/mL (≈ 4.03 µM).

`CCCCCCCCCCCC1=C(O)C(=O)c2c(oc3cc(OC)c(O)c(CCCCCCCCCCC)c23)C1=O`: the IC50 in the experiment with HL-60, with Bel-7402, in the experiment with HeLa and in the experiment on U-937 was over 100 µg/mL in each case.

Take `COc1cc2c(c(OC)c1OC)-c1ccc(OC)c(=O)cc1[C@@H](NC(C)=O)CC2` [COLCHICINE]: the IC50 with Bel-7402 came to 0.4 µg/mL (≈ 1 µM); in the experiment with U-937 it was 0.1 µg/mL (≈ 0.25 µM).

With `CCCCCCCCCCCC1=C(OC(C)=O)C(=O)C=C(OC)C1=O`, the half-maximal inhibitory concentration (IC50) with HL-60, with Bel-7402, in the experiment on HeLa and in the experiment on U-937 was over 100 µg/mL in each case.

For `CCCCCCCCCc1cc(O)cc(O)c1OC`, the concentration for half-maximal inhibition (IC50) in the experiment with HL-60, with Bel-7402, with HeLa and in the experiment on U-937 was over 100 µg/mL each time.

Consider `CCCCCCCCCCCC1=CC(=O)C=C(OC)C1=O`, for which the 50% inhibitory concentration (IC50) with HL-60, in the experiment with Bel-7402, in the experiment on HeLa and with U-937 was over 100 µg/mL throughout.

With `CCCCCCCCCCCC1=C(O)C(=O)c2c(oc3c(CCCCCCCCCCC)c(O)c(OC)cc23)C1=O`, the IC50 in the experiment on HL-60, in the experiment on Bel-7402, with HeLa and with U-937 was over 100 µg/mL throughout.

Consider `CCCCCCCCCCCC1=C(O)C(=O)C=C(OC)C1=O` [5-O-METHYLEMBELIN], for which the IC50 is 3 µg/mL (≈ 9.73 µM) with HL-60, 3.6 µg/mL (≈ 11.7 µM) in the experiment with Bel-7402, 9 µg/mL (≈ 29.2 µM) in the experiment with HeLa and 1.5 µg/mL (≈ 4.86 µM) in the experiment with U-937.

For the compound `CCCCCCCCCCCC1=C(O)C(=O)c2c(CCCCCCCCCCC)cc(O)cc2C1=O`, the IC50 in the experiment on HL-60, in the experiment on Bel-7402, in the experiment with HeLa and in the experiment with U-937 was over 100 µg/mL throughout.

The record behind these values is ChEMBL document CHEMBL1151196, “Chemical constituents from the mangrove plant, Aegiceras corniculatum” (J Nat Prod, 2004).
